RGS4 pot: potentiators or activators of RGS4. B-score at 10 µM. 310,000 tested, 0.92% active. AID 463111. HEK293 M3R/inducible RGS4, carbachol calcium flux Fluo4; stronger effect = lower value;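 active = B-score of the integrated calcium signal more than 4 SD below the library mean, with starting fluorescence not abnormally high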;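 also: negative B-score means reduced calcium response which marks RGS4 activation or potentiation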
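test system = HEK293 cells with stable M3R and inducible RGS4 | schedule = recording 10 s baseline at 1 Hz, 100 s post-agonist | technique = Fluo4-AM (2 µM) calcium-flux fluorescence, kinetic read | measure = Agonist-evoked peak-minus-minimum fluorescence over baseline, integrated ratio, B score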
MrgX1 allo act: allosterically activates human MrgX1 receptor signaling. 310,000 tested, 0.63% active. Q96LB2. MrgX1-HEK293, Fluo-4 calcium flux, FDSS; stronger effect = higher value. B-score at 10 µM;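 active = plate-corrected calcium response at least 3 library SD above typical, normal starting fluorescence, not activating the receptor alone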;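 also: compound read alongside a low EC10 to EC30 dose of BAM8-22 agonist; peak minus trough fluorescence over baseline measured at the second addition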
Target sequence (Q96LB2 whole entry, looked up): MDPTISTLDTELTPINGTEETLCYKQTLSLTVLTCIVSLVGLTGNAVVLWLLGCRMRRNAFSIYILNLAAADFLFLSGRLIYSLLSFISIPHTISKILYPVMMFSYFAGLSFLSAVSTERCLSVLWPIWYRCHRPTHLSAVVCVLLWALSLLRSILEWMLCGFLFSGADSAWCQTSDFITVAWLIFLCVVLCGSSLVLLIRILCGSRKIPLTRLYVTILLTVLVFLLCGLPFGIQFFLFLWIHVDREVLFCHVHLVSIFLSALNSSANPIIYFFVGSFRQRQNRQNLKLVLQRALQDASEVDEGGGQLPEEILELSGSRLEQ
MrgX1 antagonist: antagonists of human MrgX1 receptor; Q96LB2; MRGX1-HEK293 calcium flux, Fluo-4, BAM8-22 antagonism; stronger effect = lower value; B-score at 10 µM; 310,000 tested, 1.3% active;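 active = calcium-response B-score plate-corrected more than 3 library SD below zero, starting fluorescence within 5 deviations, no agonist response on first addition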;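 also: peak minus trough fluorescence over baseline after final BAM8-22 challenge near maximal dose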
RGS4 inh: human RGS4 inhibition | 310,000 tested, 0.45% active | HEK293 M3R/RGS4 inducible, Fluo-4 calcium flux; stronger effect = higher value; triggered by carbachol at its EC20 | B-score at 10 µM | AID 463165;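 active = B-score, a plate-corrected calcium signal, over three deviations above library mean, with baseline fluorescence within five deviations of library mean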;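 also: RGS4 expression induced by doxycycline in cells with stable M3 receptor; B-score is computed from the integrated fluorescence ratio over baseline after carbachol; higher B-score means a larger calcium signal and so more RGS4 inhibition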
Target sequence (P49798 whole entry, looked up): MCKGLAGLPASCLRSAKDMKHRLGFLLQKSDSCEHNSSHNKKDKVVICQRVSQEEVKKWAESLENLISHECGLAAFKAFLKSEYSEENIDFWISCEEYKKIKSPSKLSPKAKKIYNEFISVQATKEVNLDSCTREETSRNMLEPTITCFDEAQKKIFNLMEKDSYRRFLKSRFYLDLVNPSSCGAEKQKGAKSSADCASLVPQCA
MrgX1 ag: activates human MrgX1 receptor signaling; Q96LB2; MrgX1-HEK293 cells, Fluo-4 calcium fluorescence, agonist mode; stronger effect = higher value; B-score at 10 µM; 310,000 tested, 0.44% active; AID 588627;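 active = calcium response B-score plate-corrected fluorescence ratio at least 3 library SD, with starting fluorescence B-score inside 5 SD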
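System: HEK293 cells stably expressing human MrgX1 receptor; Dosing: test compound in the initial addition of three; Schedule: overnight plating, then 30 min 37 °C plus 30 min room-temperature dye loading; Detection: kinetic calcium dye fluorescence, Fluo-4 NW; Controls: per-plate positive and negative controls for Z′ factor.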
Starred values were filed as active, the others as inactive; i = inactive; . = not tested or not shown. Only some compounds are listed: those with a hit (about 3.5% of all), similar ones and a draw of the others.

SMILES	RGS4 pot	MrgX1 allo act	MrgX1 antagonist	RGS4 inh	MrgX1 ag
COc1ccc(/C=C/C(=O)C2CC2)cc1COc1c(C)cccc1C	-8.53*	i	i	i	i
O=C(CCl)N(c1ccccc1)c1ccccc1	i	.	.	i	.
O=C(Nc1ccc(C(=O)O)cc1)/C(=C\C=C\c1ccccc1)NC(=O)c1cccc(Br)c1	i	i	i	i	i
COCCCNCC(O)C(F)(F)F (centres undefined)	i	i	i	i	i
Cn1c(=O)n(CCOc2ccc(Cl)cc2Cl)c2ccccc21	i	i	i	i	i
CCCSc1nc(NCc2ccco2)c2c3c(sc2n1)COC(C)(C)C3	i	i	i	i	i
CC1(C)CCCN(C(=O)c2ccc3c(c2NCCO)C(=O)c2ccccc2C3=O)C1	i	14.6*	i	i	i
COc1cccc(/C=C(\C#N)c2nc3ccccc3[nH]2)c1OCC(=O)O	i	i	i	i	i
CCOC(=O)C(=O)NNc1ccc(C)cc1	i	i	-9.02*	i	i
Cc1ccc2c(c1)N(C(=O)CSc1nncn1C)C(C)(C)c1ssc(=S)c1-2	-8.71*	i	i	i	i
COc1ccc(C(=O)C2CCCN(Cc3cccn3-c3ccc(Cl)cn3)C2)c(OC)c1 (centres undefined)	i	i	i	i	i
C#CCOCCOCCOCCNc1nc(N2CCN(C(=O)CCCCCCCCCCNC(=O)Cn3cc(CCCCCN)nn3)CC2)nc(N2CCN(C(=O)CCCCCCCCCCNC(=O)[C@H]([C@@H](C)CC)n3cc(CCCCN=C(N)N)nn3)CC2)n1	.	i	i	.	116*
Oc1ccc2ccccc2c1CN1CCN(C/C=C/c2ccccc2)CC1	-7.82*	i	i	i	i
CCCc1ccccc1OCCNS(=O)(=O)c1cc2c(cc1C)OCC(=O)N2	i	i	i	i	i
COc1ccccc1-c1cnn2c(NCCc3ccccc3)cc(C)nc12	-7.41*	i	i	i	i
Cc1ccc(Cl)cc1NC(=S)NN	i	i	i	i	i
Cc1nc2ccc(NC(=O)Cc3ccc(Br)cc3)cc2s1	i	i	i	i	i
O=C(CSc1nc2ccccc2c(=O)n1-c1ccc(F)cc1F)c1c[nH]c2ccccc12	i	i	-5.08*	i	i
CS/C(=N\S(=O)(=O)c1ccccc1)c1ccccc1	i	i	i	i	i
COCCNC(=O)c1cccc(OC2CCN(Cc3ccc(F)c(OC)c3)CC2)c1	i	i	i	i	i
Cc1ccc([N+](=O)[O-])cc1N(CC(=O)NC1CCCC1)S(C)(=O)=O	i	11.2*	i	i	i
CCn1cc([N+](=O)[O-])c(C(=O)N2N=C(c3ccc4ccccc4c3)CC2c2cc(Br)ccc2O)n1 (centres undefined)	i	i	i	i	i
Cc1ccc(CNn2cn[nH]c2=S)cc1	i	i	i	i	i
CCOC(=O)c1sc2nc(C)nc(N3CCCCC3C)c2c1C (centres undefined)	-7.31*	i	i	i	i
CCOc1ccccc1NC(=O)COC(=O)C(CC)c1ccccc1 (centres undefined)	i	i	i	i	i
SMILES	RGS4 pot	MrgX1 allo act	MrgX1 antagonist	RGS4 inh	MrgX1 ag
O=C(c1ccco1)N(CC1CCCO1)c1nc(-c2ccccc2)cs1 (centres undefined)	i	i	i	i	i
CCN(CC)CCCNc1ncnc2ccccc12	i	i	i	i	i
COC(=O)C1=C(C)N(Cc2ccco2)C(=O)/C1=C\c1ccc([N+](=O)[O-])cc1	i	i	i	i	28.2*
Cc1c(N=Cc2cccnc2)c(=O)n(-c2ccccc2)n1C	i	i	i	i	i
Cc1ccc2c(c1)C1(C)C(C(C)(C)N2C=O)C1(Cl)Cl (centres undefined)	i	13.3*	i	i	i
CN(C(=O)c1ccc(Br)o1)C1(C)CCS(=O)(=O)C1 (centres undefined)	i	i	i	i	i
O=C(NCc1csc2ccccc12)Nc1cc(Cl)cc(Cl)c1	i	i	-4.57*	i	i
FC(F)(F)Oc1ccccc1-c1nnc(-c2cccc(C(F)(F)F)c2)o1	i	i	i	i	i
Cc1ccc(C(=O)COC(=O)C2CC3CCCC(C2)C3=O)cc1[N+](=O)[O-] (centres undefined)	i	i	-5.63*	i	i
Cc1ccccc1NC(=O)c1ccco1	i	i	i	i	i
CCOC(=O)N1CCc2c(sc3c2c(=O)n(Cc2ccccc2)c(=O)n3CC(=O)NCC2CCCO2)C1 (centres undefined)	i	i	i	i	i
Cc1nn(-c2ccc([N+](=O)[O-])cc2)c2c1C(c1cccc(Br)c1)N1C(=N2)C(=O)Nc2ccccc21 (centres undefined)	i	i	-5.83*	i	i
O=C(CCn1cccc1)NCc1ccc(Cl)cc1	i	i	i	i	i
Cc1ccc(/C(O)=C2/C(=O)C(=O)N(c3ccccn3)C2c2ccc([N+](=O)[O-])cc2)cc1 (centres undefined)	i	i	-4.82*	i	i
O=C(COc1ccccc1)Nc1ccccc1N1CCCCC1	i	i	i	i	i
CCN(CC)CCSc1nc2ccccc2c(=S)n1-c1ccccc1	-8.03*	i	i	i	i
CC(C)C(O)(C#CCN1CCCCC1)c1ccccc1 (centres undefined)	-7.19*	i	i	i	i
CCOC(=O)C(C(=O)OCC)C(C(=O)OCC)N1CCOCC1 (centres undefined)	i	i	i	i	31.3*
CN1CCN(C(=O)NC2CCCCC2)CC1	i	i	i	i	i
Cc1nn(-c2ccccc2)c2c1C(c1ccc([N+](=O)[O-])cc1)N1C(=N2)C(=O)Nc2ccccc21 (centres undefined)	-9.03*	i	i	i	i
CCCCCNCC(=O)Nc1cccc(C(=O)Nc2cccc(C(F)(F)F)c2)c1	i	i	-6.95*	i	i
Cc1ccc2nc(-c3cccc(NS(C)(=O)=O)c3)cc(-c3ccccc3)c2c1	i	i	i	i	i
O=c1c2ccccc2nc(COc2ccccc2)n1/N=C/c1ccc(O)cc1O	-7.81*	i	i	i	i
